Experimental data reported in ChEMBL document CHEMBL3853349, “Diversity-Oriented Synthesis as a Strategy for Fragment Evolution against GSK3β” (ACS Med Chem Lett, 2016).
Calls of active or inactive are those of the source. No cut-off for these calls is given here.

Columns and labels:
[1] = target: T1, Glycogen synthase kinase-3 beta (Homo sapiens, UniProt P49841); experiment: Inhibition of recombinant full-length N-terminal GST tagged human GSK-3 beta expressed in baculovirus infected Sf9 insect cells at 1 mM using GSM as substrate after 5 mins by ADP-Glo luminescence assay
Summary of the method: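 Single-point ADP-Glo biochemical inhibition of GSK3β with compound at 1 mM, used to rank analogues alongside DSF.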
Target sequence in this assay (P49841 whole entry, looked up): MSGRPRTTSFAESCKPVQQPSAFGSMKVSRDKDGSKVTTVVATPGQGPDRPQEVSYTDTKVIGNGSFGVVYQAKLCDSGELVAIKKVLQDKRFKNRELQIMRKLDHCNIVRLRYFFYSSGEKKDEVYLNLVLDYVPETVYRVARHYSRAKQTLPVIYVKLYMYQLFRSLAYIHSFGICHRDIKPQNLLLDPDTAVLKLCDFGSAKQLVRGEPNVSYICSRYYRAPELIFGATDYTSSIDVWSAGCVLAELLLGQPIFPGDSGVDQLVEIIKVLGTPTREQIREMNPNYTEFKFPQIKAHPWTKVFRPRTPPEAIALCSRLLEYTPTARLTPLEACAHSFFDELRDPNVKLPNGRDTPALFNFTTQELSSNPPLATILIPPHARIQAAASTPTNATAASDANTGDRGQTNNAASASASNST

[2] = target: T1, Glycogen synthase kinase-3 beta; experiment: Binding affinity to GSK-3 beta (unknown origin) assessed as thermal shift at 1.25 mM by differential scanning fluorimetry
Summary of the method: (§1)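 Differential scanning fluorimetry on GSK3β, reported as thermal stabilization ΔT in °C. Compounds were tested at 2.5 mM by default; the growth-vector analogue set was run at 1.25 mM for ranking.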
Target sequence in this assay (P49841 whole entry, looked up): as above

[3] = target: T1, Glycogen synthase kinase-3 beta; experiment: Binding affinity to GSK-3 beta (unknown origin) assessed as assessed as thermal shift at 2.5 mM by differential scanning fluorimetry; summary of the method: as §1
Target sequence in this assay (P49841 whole entry, looked up): as above

[4] = target: T1, Glycogen synthase kinase-3 beta; experiment: Binding affinity to GSK-3 beta (unknown origin) by STD NMR analysis
Target sequence in this assay (P49841 whole entry, looked up): as above

[5] = target: T1, Glycogen synthase kinase-3 beta; experiment: Binding affinity to GSK-3 beta (unknown origin) by WaterLOGSY NMR analysis
Target sequence in this assay (P49841 whole entry, looked up): as above

[6] = target: T1, Glycogen synthase kinase-3 beta; experiment: Binding affinity to GSK-3 beta (unknown origin) after 30 mins by isothermal titration calorimetry
Target sequence in this assay (P49841 whole entry): as the sequence (P49841 whole entry, looked up) above

Homo sapiens = organism: Homo sapiens; experiment: Selectivity ratio of IC50 for CDK5 (unknown origin) to IC50 for GSK-3 beta (unknown origin)
[7] = target: T1, Glycogen synthase kinase-3 beta; experiment: Inhibition of recombinant full-length N-terminal GST tagged human GSK-3 beta expressed in baculovirus infected Sf9 insect cells using GSM as substrate after 5 mins by ADP-Glo luminescence assay
Target sequence in this assay (P49841 whole entry): as the sequence (P49841 whole entry, looked up) above

With `O=C1Nc2ncccc2N[C@H]1Cc1ccc(O)cc1` the inhibition [1] was 78% and the deltaT [2] was 2.1 °C.

For `O=C1Nc2ncccc2N2C[C@H](O)C[C@@H]12`, the deltaT [3] was 0.8 °C.

For `C[C@H]1Nc2cccnc2N(C)C1=O`, the inhibition [1] was 19% and the deltaT [3] was 0 °C.

With `C[C@H]1Nc2cccnc2NC1=O` the inhibition [1] was 46%, the deltaT [2] was 1 °C and the Activity [4] was “Active”. The Activity [5] was “Active”, the deltaT [3] was 1.7 °C and the Kd [6] was 600 µM.

Work on `CC(C)[C@H]1Nc2cccnc2NC1=O` yielded an inhibition [1] of 57%, a deltaT [2] of 1.6 °C and a deltaT [3] of 2.3 °C.

`CC1(C)Nc2cccnc2NC1=O` was tested, and the inhibition [1] was 26% and the deltaT [3] was 0.7 °C.

`C[C@@H]1Nc2ccccc2NC1=O` gave an inhibition [1] of 9% and a deltaT [3] of 0 °C.

With `C[C@@H]1Nc2cnccc2NC1=O` the inhibition [1] was 29% and the deltaT [3] was 0.5 °C.

Work on `C[C@H]1Nc2ncccc2NC1=O` yielded an inhibition [1] of 66% and a deltaT [3] of 1.4 °C.

`C[C@@H]1CNc2ncccc2N1` showed an inhibition [1] of 17% and a deltaT [3] of 0 °C.

With `C[C@H]1Nc2cnccc2NC1=O` the inhibition [1] was 25% and the deltaT [3] was 0.5 °C.

Work on `CC(C)[C@@H]1Nc2cccnc2NC1=O` yielded an inhibition [1] of 25% and a deltaT [2] of 0 °C.

`C[C@H]1Nc2ccccc2NC1=O` showed an inhibition [1] of 12% and a deltaT [3] of 0 °C.

`C[C@H]1Nc2ccncc2NC1=O` was tested, and the inhibition [1] was 61% and the deltaT [3] was 1.6 °C.

For `O=C1Nc2ncccc2N[C@H]1CO`, the deltaT [3] was 0.5 °C.

`Cc1nc2cccnc2[nH]c1=O` showed an inhibition [1] of 35% and a deltaT [2] of 0.5 °C.

In the case of `O=C1Nc2ncccc2N[C@@H]1Cc1c[nH]c2ccccc12`, the inhibition [1] is reported as 94%, the deltaT [2] is reported as 4.5 °C and the Ratio IC50 (Homo sapiens) is reported as 50. It also gave a Kd [6] of 9 µM and an IC50 [7] of 18 µM.

For `C[C@@H]1Nc2ccncc2NC1=O`, the inhibition [1] was 69% and the deltaT [3] was 1.4 °C.

In the case of `O=C1Nc2ncccc2N[C@H]1Cc1ccccc1`, the inhibition [1] is reported as 55% and the deltaT [2] is reported as 0 °C.

For `C[C@@H]1Nc2cccnc2NC1=O`, the inhibition [1] was 19%, the deltaT [2] was 0 °C and the deltaT [3] was 0.5 °C.

`C[C@@H]1Nc2ncccc2NC1=O` was tested, and the inhibition [1] was 63% and the deltaT [3] was 1 °C.

`O=C1Nc2ncccc2N[C@@H]1Cc1ccc(O)cc1` gave an inhibition [1] of 88% and a deltaT [2] of 2.9 °C.

Molecule `O=C1Nc2ncccc2N[C@@H]1Cc1ccccc1` has an inhibition [1] of 63% and a deltaT [2] of 1.6 °C.

`O=C1Nc2ncccc2N[C@H]1Cc1c[nH]c2ccccc12` showed an inhibition [1] of 76%, a deltaT [2] of 1.7 °C and an IC50 [7] of 322 µM.
